{"data": "Published values collected from several papers", "observed": "cell growth or viability", "note": "Lines come from different studies, so protocols differ."}
{"Compound": "Cc1cccc2[nH]cc(CNCC3(N4CCCC4)COC3)c12", "cell line": "U-87 MG", "tested at": "30 µM", "time": "48 h", "endpoint": "viability", "result": "52.5%"}
{"Compound": "Cc1cc(N(CCO)CCO)ccc1C(=O)O", "cell line": "SN12K1", "endpoint": "IC50", "result": "> 10 µg/mL"}
{"Compound": "CC1=C(O)C(=O)C=C2C1=CC=C1[C@@]2(C)CC[C@@]2(C)[C@@H]3C[C@](C)(C(=O)OCCCn4cc(C=O)c5ccccc54)CC[C@]3(C)CC[C@]12C", "cell line": "AGS", "technique": "MTT", "time": "48 h", "endpoint": "IC50", "result": "320 nM"}
{"Compound": "CC[C@@]1(OC(=O)[C@@H](N)Cc2ccccc2)C(=O)OCc2c1cc1n(c2=O)Cc2cc3cc4c(cc3nc2-1)OCO4", "cell line": "HCT-116", "technique": "MTT", "endpoint": "IC50", "result": "38 nM"}
{"Compound": "Cc1cccc(-n2ncc(Cl)c(Cl)c2=O)c1", "cell line": "PC-9", "technique": "resazurin", "time": "96 h", "endpoint": "IC50", "result": "650 nM"}
{"Compound": "CC[C@@]1(OC(=O)[C@H](C)N)C(=O)OCc2c1cc1n(c2=O)Cc2cc3cc4c(cc3nc2-1)OCO4", "cell line": "HCT-116", "technique": "MTT", "endpoint": "IC50", "result": "80 nM"}
{"Compound": "COc1cc2c(c3c1C(=O)C[C@@H](c1ccccc1)O3)[C@H]1[C@@H](O2)OC(C)(C)[C@@H]1OC(C)=O", "cell line": "Raji", "technique": "MTS", "time": "48 h", "endpoint": "IC50", "result": "> 10000 nM"}
{"Compound": "O=c1c2ccccc2nc(S)n1-c1ccccc1", "cell line": "HCT-116", "technique": "LDH", "tested at": "200 µg/mL", "time": "24 h", "endpoint": "viability", "result": "73.5%"}
{"Compound": "Cc1cc(N(CCOS(C)(=O)=O)CCOS(C)(=O)=O)ccc1C=O", "cell line": "SN12K1", "endpoint": "IC50", "result": "0.79 µg/mL"}
{"Compound": "CC[C@@]1(OC(=O)C(C)c2cccc(C(=O)c3ccccc3)c2)C(=O)OCc2c1cc1n(c2=O)Cc2cc3cc4c(cc3nc2-1)OCO4 (stereo partly shown)", "cell line": "HCT-116", "technique": "MTT", "endpoint": "IC50", "result": "302 nM"}
{"Compound": "COc1c2ccoc2cc2oc(=O)ccc12", "cell line": "HCT-116", "technique": "WST-1", "time": "48 h", "endpoint": "IC50", "result": "29000 nM"}
{"Compound": "Cc1cccc2c(CNCC3(N4CCCC4)COC3)c[nH]c12", "cell line": "U-87 MG", "tested at": "30 µM", "time": "48 h", "endpoint": "viability", "result": "3.42%"}
{"Compound": "CC[C@@]1(OC(=O)C(C)c2ccc(CC(C)C)cc2)C(=O)OCc2c1cc1n(c2=O)Cc2cc3cc4c(cc3nc2-1)OCO4 (stereo partly shown)", "cell line": "HCT-116", "technique": "MTT", "endpoint": "IC50", "result": "> 5000 nM"}
